Here are results for two molecules from paper PMC7115694 (European Journal of Medicinal Chemistry, 2010).

Common to all, as to format: cell-based
The test system of one data set is Coxsackie virus B4. Nature of the data set: microbe, parasite or virus in culture. The settings on record: Enterovirus B, B4, HeLa, read-out: EC50 Coxsackie virus B4 visual CPE score.
In the next data set the test system is Vero cells. Nature of the data set: Cytotoxicity in uninfected cell cultures. The following applies: cell morphology. The procedure, abridged: (§1)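 Uninfected cell cultures are exposed to serial dilutions of test compound in parallel with the virus cytopathicity assays. Cells are examined microscopically. Minimum cytotoxic concentration is the lowest concentration causing a microscopically detectable alteration of normal cell morphology.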

A further data set concerns Punta Toro virus. Nature of the data set: microbe, parasite or virus in culture. The following applies: Vero, read-out: EC50 Punta Toro virus.
A further data set has as its system Reovirus-1. Nature of the data set: organism not typed. The following applies: Vero, read-out: EC50 Reovirus-1.
Another data set concerns Para-influenza-3 virus. The data set is described as follows: organism not typed. The settings on record: Vero, read-out: EC50 Para-influenza-3 virus.
The next data set deals with Sindbis virus. The data set is described as follows: microbe, parasite or virus in culture. The following applies: Vero, read-out: EC50 Sindbis virus.
A further data set deals with HeLa cells. Nature of the data set: Cytotoxicity in uninfected cell cultures. The settings on record: cell morphology. A digest of the protocol: as §1
In data set [1] the test system is Feline Corona virus (FIPV). The following applies: CRFK cell cultures, MTS assay. On the technique in general: Tetrazolium dyes change colour on reduction, which living cells bring about.
The next data set concerns Feline Herpes virus. Nature of the data set: organism not typed. The following applies: CRFK cell cultures, MTS assay.

In general, EC50 refers to the midpoint of the concentration-response curve.

`Nc1ncnc2c1ncn2C[C@H](O)CO` [(S)-DHPA]: the EC50 in the data set with Coxsackie virus B4, in the data set on Punta Toro virus, in the data set on Reovirus-1, with Para-influenza-3 virus and in the data set with Sindbis virus was over 250 µM throughout. In the data set with Vero cells, the Minimum cytotoxic concentration is over 250 µM. Besides, the “Cytotoxicity Minimum cytotoxic concentration” value in the data set with HeLa cells was over 250 µM.

B1: UDA (protein, UniProt P11218 24-372, looked up)
Lectin/endochitinase 1: QRCGSQGGGGTCPALWCCSIWGWCGDSEPYCGRTCENKCWSGERSDHRCGAAVGNPPCGQDRCCSVHGWCGGGNDYCSGSKCQYRCSSSVRGPRVALSGNSTANSIGNVVVTEPLFDQMFSHRKDCPSQGFYSYHSFLVAAESFPAFGTIGDVATRKREVAAFLAHISQATSGERSDVENPHAWGLCHINTTTVTENDFCTSSDWPCAAGKKYSPRGPIQLTHNFNYGLAGQAIGEDLIQNPDLVEKDPIISFKTALWFWMSQHDNKPSCHDIVLNANSAANRIPNKGVIGNIISRAFGHDDFAVRSSSIGFYKRYCDMLGVSYGHDLKYWFDNTPSSEFQRIQMRVAA
In the case of B1, in [1], the “EC50 Feline Herpes Virus (FIPV)” value was 1.5 µg/mL. Moreover, in the data set with Feline Herpes virus, the “EC50 Feline Corona Virus” value was found to be 0.4 µg/mL.
